Assay results published in the RNAGym collection of RNA variant scans (doi:10.1126/science.aae0568).
This sample holds only a part of the variants without activity.

B1: tRNA (parent)
chain: GUUCCGUUGGCGUAAUGGUAACGCGUCUCCCUCCUAAGGAGAAGACUGCGGGUUCGAGUCCCGUACGGAACG

Variants of: B1
Experiment: yeast fitness relative to wild type (ratio to wild type); higher = fitter; tRNA-Arg(CCU), competitive growth, 37 C, YPD
In short: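 A pool of Saccharomyces cerevisiae strains, each with a tRNA-Arg(CCU) gene variant at the native genomic locus, was competed in YPD at 37°C for 24 hours across six parallel replicates. The variants had been chemically synthesised at a 3% per-site mutation rate over 69 sites, and gene amplicons before and after competition were read by 100-nucleotide paired-end sequencing. Darwinian fitness relative to wild type rested on changes in genotype frequencies. Genotypes required ≥ 100 starting reads, and estimates < 0.5 were set to 0.5.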

Variant	yeast fitness
GUUCCGUUGGCGUAAUGGUAACGCGUCUCCCUCCUAAGGAGAAGACUGUGGGUUCGAAUCCCGUACGGAACG	0.948
GUUCCGUUGGCGUAAUGGUAACGCGUCUCCCUCCUAAGGAGAAGACUGUGGGUUCGACUCCGGUACGGCACG	0.559
GUUCCGUUGGCGUAAUGGUAACGCGUCUCCCUCCUAAGGAGAAGACUGUGGGUUCGAGUCCCAUACGGAACG	0.908
GUUCCGUUGGCGUAAUGGUAACGCGUCUCCCUCCUAAGGAGAAGACUGUGGGUUCGAGUCCCCUACGGAACG	0.703
GUUCCGUUGGCGUAAUGGUAACGCGUCUCCCUCCUAAGGAGAAGACUGUGGGUUCGAGUCCCGUACGAAACG	0.85
GUUCCGUUGGCGUAAUGGUAACGCGUCUCCCUCCUAAGGAGAAGACUGUGGGUUCGAGUCCCGUACGUAACG	0.976
GUUCCGUUGGCGUAAUGGUAACGCGUCUCCCUCCUAAGGAGAAGACUGUGGGAUCGAGUCCCGUACGGAACG	0.791
GUUCCGUUGGCGUAAUGGUAACGCGUCUCCCUCCUAAGGAGAAGACUGUGGGAUCGAGUCCCGUACGAAACG	≤ 0.5
GUUCCGUUGGCGUAAUGGUAACGCGUCUCCCUCCUAAGGAGAAGACUGUGGGUAGGAGUCCCGUACGGAACG	≤ 0.5
GUUCCGUUGGCGUAAUGGUAACGCGUCUCCCUCCUAAGGAGAAGACUGUGGGUCCGAGUCCCGUACGGACCG	0.617
GUUCCGUUGGCGUAAUGGUAACGCGUCUCCCUCCUAAGGAGAAGACUGUGGGUGCGAGUCCCGUACGGAACG	0.562
GUUCCGUUGGCGUAAUGGUAACGCGUCUCCCUCCUAAGGAGAAGACUGUGGGUUCGAGCCCCGUACGGAACG	0.91
GUUCCGUUGGCGUAAUGGUAACGCGUCUCCCUCCUAAGGAGAAGACUGUGGGUUCGAGCCCGGUACGGAACG	0.503
GUUCCGUUGGCGUAAUGGUAACGCGUCUCCCUCCUAAGGAGAAGACUGUGGGUUCGAGGUCCGUACGGAACG	≤ 0.5
GUUCCGUUGGCGUAAUGGUAACGCGUCUCCCUCCUAAGGAGAAGACUGUGGGUUCGAGUCCCGAACGGUACG	0.558
GUUCCGUUGGCGUAAUGGUAACGCGUCUCCCUCCUAAGGAGAAGACUGCAGGUUCGCGUCCCGUACGGAACG	0.611
GUUCCGUUGGCGUAAUGGUAACGCGUCUCCCUCCUAAGGAGAAGACUGCAGGUUCGCGUCCCGUAUGGAACG	≤ 0.5
GUUCCGUUGGCGUAAUGGUAACGCGUCUCCCUCCUAAGGAGAAGACUGCAGGUUCGAGUCCCGUCCGGAACG	0.887
GUUCCGUUGGCGUAAUGGUAACGCGUCUCCCUCCUAAGGAGAAGACUGCAGGUUCGAGUCCCGUGCGGAACG	1.03

Variant	yeast fitness
GUUCCGUUGGCGUAAUGGUAACGCGUCUCCCUCCUAAGGAGAAGACUGCAGGUUCGAGUCCCGUACGGCACG	0.74
GUUCCGUUGGCGUAAUGGUAACGCGUCUCCCUCCUAAGGAGAAGACUGCAGGUUCGAGUCCCGUACGGACCG	0.823
GUUCCGUUGGCGUAAUGGUAACGCGUCUCCCUCCUAAGGAGAAGACUGCAGGUUGGAGUCCCGUACGGAACG	0.514
GUUCCGUUGGCGUAAUGGUAACGCGUCUCCCUCCUAAGGAGAAGACUGCAGGUUUGAGUCCCGUACGGAACG	0.893
GUUCCGUUGGCGUAAUGGUAACGCGUCUCCCUCCUAAGGAGAAGACUGCAGGUUUGAGUCCCGUACCGAACG	0.563
GUUCCGUUGGCGUAAUGGUAACGCGUCUCCCUCCUAAGGAGAAGACUGCAGGUUCGAGUGCCGUACGGAACG	0.748
GUUCCGUUGGCGUAAUGGUAACGCGUCUCCCUCCUAAGGAGAAGACUGCAGGUUCGAGUUCCGUACGGAACG	0.819
GUUCCGUUGGCGUAAUGGUAACGCGUCUCCCUCCUAAGGAGAAGACUGCAGGUUCGAGUCUCGUACGGAACG	0.863
GUUCCGUUGGCGUAAUGGUAACGCGUCUCCCUCCUAAGGAGAAGACUGCAGGUUCGAGUCCAGUACGGAACG	0.875
GUUCCGUUGGCGUAAUGGUAACGCGUCUCCCUCCUAAGGAGAAGACUGCAGCUUCGAGUCCCGUACGGAACG	0.663
GUUCCGUUGGCGUAAUGGUAACGCGUCUCCCUCCUAAGGAGAAGACUGCAGGUUCGACUCCCGUAUGGAACG	0.649
GUUCCGUUGGCGUAAUGGUAACGCGUCUCCCUCCUAAGGAGAAGACUGCAGGUUCGAGUCCCCUACGGAACG	0.737
GUUCCGUUGGCGUAAUGGUAACGCGUCUCCCUCCUAAGGAGAAGACUGCAGGUUCGAGUCCCGUACCUAACG	≤ 0.5
GUUCCGUUGGCGUAAUGGUAACGCGUCUCCCUCCUAAGGAGAAGACUGCAGGAUCGGAUCCCGUACGGCACG	0.657
GUUCCGUUGGCGUAAUGGUAACGCGUCUCCCUCCUAAGGAGAAGACUGCAGGAUCGAGUCUCGUACGGAACG	0.532
GUUCCGUUGGCGUAAUGGUAACGCGUCUCCCUCCUAAGGAGAAGACUGCAGGUGCGAGUCCCGUACGGAACG	0.559
GUUCCGUUGGCGUAAUGGUAACGCGUCUCCCUCCUAAGGAGAAGACUGCAGGUUCGAGACCCGUACCGAACG	≤ 0.5
GUUCCGUUGGCGUAAUGGUAACGCGUCUCCCUCCUAAGGAGAAGACUGCCGGUUCGCGUCUCGUACGGAACG	0.613
GUUCCGUUGGCGUAAUGGUAACGCGUCUCCCUCCUAAGGAGAAGACUGCCGGUUCGGGUCCCGUACGGAACG	0.789
